A short description of data set [1]: Retention time of compound by RP-HPLC analysis. Format: physicochemical. An outline of the steps: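 Analytical reversed-phase HPLC.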
Data set [2] relates to Enterococcus faecium. Put plainly: Antibacterial activity against vancomycin resistant Enterococcus faecium BAA 2317 assessed as inhibition of bacterial growth incubated for 24 hrs by absorbance based microplate reader analysis. The note with it: read-out: MIC100. In kind it is functional. The method, boiled down: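 Broth microdilution. A single colony was grown 24 h in its recommended broth, then diluted 1:10 000 in the same medium. Peptide serial dilutions were added from DMSO stock at 4 µL per 196 µL inoculated medium. Plates were incubated aerobically or anaerobically as each pathogen requires, at 37 °C for 24 h, and OD600 was read. MIC was the lowest concentration giving 100% growth inhibition. Duplicate wells; assay repeated five times independently.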

For data set [3], the system named is Salmonella enterica. Put plainly: Antibacterial activity against Salmonella enterica ATCC 13314 assessed as inhibition of bacterial growth incubated for 24 hrs by absorbance based microplate reader analysis. In kind it is functional. An outline of the steps:
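Broth microdilution. An overnight single-colony culture in recommended broth was diluted 1:10 000, and peptide serial dilutions in DMSO were added (4 µL into 196 µL). Plates incubated 24 h at 37 °C, aerobic or anaerobic as required, then OD600 read. Inhibition was calculated against pathogen-only and blank wells.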

Data set [4] relates to Staphylococcus aureus. Nature of the data set: Bactericidal activity against Staphylococcus aureus ATCC 25923 assessed as inhibition of bacterial growth at MIC concentration incubated for 48 hrs by broth microdilution assay. In kind it is functional, organism-based. An outline of the steps: (§1)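 From broth-microdilution wells showing no growth, 10 µL was spotted onto agar and incubated 48 h at 37 °C. Plates were inspected for colonies. Fidaxomicin at 1 µM served as control.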
For orientation: In broth dilution the organism is exposed to a series of concentrations in liquid medium.

The next data set deals with Clostridioides difficile. Nature of the data set: Bactericidal activity against Clostridium difficile ATCC 43602 assessed as inhibition of bacterial growth at MIC concentration incubated for 48 hrs by broth microdilution assay. In kind it is functional, organism-based. The method, boiled down:
as §1

The subject of the next data set is Listeria monocytogenes. Nature of the data set: Bactericidal activity against Listeria monocytogenes ATCC 15313 assessed as inhibition of bacterial growth at MIC concentration incubated for 48 hrs by broth microdilution assay. In kind it is functional, organism-based. The method, boiled down: as §1
Data set [5] deals with Staphylococcus aureus. Nature of the data set: Bactericidal activity against methicillin resistant Staphylococcus aureus BAA 2313 assessed as inhibition of bacterial growth at MIC concentration incubated for 48 hrs by broth microdilution assay. Format: functional, organism-based. An outline of the steps: (§2)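 Plates were incubated 48 h at 37 °C and examined for colonies. A fidaxomicin-treated culture at 1 µM served as the control.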

For data set [6], the system named is Enterococcus faecium. Put plainly: Bactericidal activity against vancomycin resistant Enterococcus faecium BAA 2317 assessed as inhibition of bacterial growth at MIC concentration incubated for 48 hrs by broth microdilution assay. In kind it is functional, organism-based. The method, boiled down: as §2
Another data set concerns Escherichia coli. Put plainly: Bactericidal activity against Escherichia coli ATCC 33694 assessed as inhibition of bacterial growth at MIC concentration incubated for 48 hrs by broth microdilution assay. In kind it is functional, organism-based. The method, boiled down: as §1
For another data set, the system named is Pseudomonas aeruginosa. Nature of the data set: Bactericidal activity against Pseudomonas aeruginosa BAA 1744 assessed as inhibition of bacterial growth at MIC concentration incubated for 48 hrs by broth microdilution assay. In kind it is functional, organism-based. The method, boiled down:
as §1

In data set [7] the test system is Salmonella enterica. Put plainly: Bactericidal activity against Salmonella enterica ATCC 13314 assessed as inhibition of bacterial growth at MIC concentration incubated for 48 hrs by broth microdilution assay. In kind it is functional, organism-based. The method, boiled down: as §1
For data set [8], the system named is Staphylococcus aureus. Put plainly: Antibacterial activity against Staphylococcus aureus ATCC 25923 assessed as reduction in bacterial growth at MIC concentration measured after 24 hrs by time-kill kinetic analysis. In kind it is functional, organism-based. An outline of the steps: (§3)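 Samples (5 µL) taken at 0, 1, 2, 4, 6, 12, 18 and 24 h, tenfold diluted in 0.85% NaCl, and plated on TSA overnight at 37 °C for CFU counts. Two independent duplicates.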

In data set [9] the test system is Staphylococcus aureus. Nature of the data set: Antibacterial activity against Staphylococcus aureus ATCC 25923 assessed as reduction in colony forming units at MIC concentration measured after 2 hrs by time-kill kinetic analysis. In kind it is functional. An outline of the steps:
as §3

Data set [10] concerns Staphylococcus aureus. Nature of the data set: Antibacterial activity against Staphylococcus aureus ATCC 25923 assessed as reduction in surviving bacteria at MIC concentration measured within 6 hrs by time-kill kinetic analysis. Format: functional. The method, boiled down: as §3
The test system of data set [11] is Staphylococcus aureus. Put plainly: Induction of morphological changes in Staphylococcus aureus ATCC 25923 assessed as leakage of intracellular content at MIC concentration by transmission electron microscopic analysis. Format: functional, organism-based. An outline of the steps:
(§4)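 Cells were pelleted at 4 °C, washed in 0.1 M PBS pH 7.2, and fixed overnight (4% formaldehyde, 1.25% glutaraldehyde, ruthenium red). Post-fixed in 1% OsO4, dehydrated through ethanol, embedded in epoxy resin and imaged by TEM.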

Data set [12] concerns Staphylococcus aureus. Put plainly: Induction of morphological changes in Staphylococcus aureus ATCC 25923 assessed as cell damage at MIC concentration by transmission electron microscopic analysis. Format: functional, organism-based. An outline of the steps:
as §4

For data set [13], the system named is Staphylococcus aureus. Nature of the data set: Induction of morphological changes in Staphylococcus aureus ATCC 25923 assessed as extracellular protrusions by measuring fragments of lysed cell wall at MIC concentration by transmission electron microscopic analysis. In kind it is functional, organism-based. The method, boiled down: as §4
For data set [14], the system named is Staphylococcus aureus. Nature of the data set: Induction of morphological changes in Staphylococcus aureus ATCC 25923 assessed as appearance of detached fragments at MIC concentration by transmission electron microscopic analysis. Format: functional, organism-based. The method, boiled down: as §4

Values after ≈ are worked out from the molar mass of the structure shown. Active and inactive are the calls of the source. No cut-off for these calls is given here. Square brackets hold non-standard residues; d marks the D form. Peptide text beside a SMILES is read from it.

Here are results for one compound from ChEMBL document CHEMBL6177914, “Human microbiome derived synthetic antimicrobial peptides with activity against Gram-negative, Gram-positive, and antibiotic resistant bacteria” (RSC Med Chem, 2025).

On to `CC[C@H](C)[C@@H]1NC(=O)CNC(=O)CNC(=O)[C@H](CO)NC(=O)[C@H]([C@@H](C)CC)NC(=O)[C@H](CCCCN)NC(=O)[C@H](CO)NC(=O)[C@H](CC(C)C)NC(=O)[C@@H](C(C)C)NC(=O)[C@@H]2CCCN2C(=O)[C@H]([C@@H](C)CC)NC(=O)[C@H](C(C)C)NC(=O)[C@H](CC(C)C)NC(=O)[C@@H]2CCCN2C(=O)CNC1=O` (cyclo(LSKISGGIGPLVIP[dV])), for which the Retention_time in [1] came to 17.76 min. Besides, the MIC with Enterococcus faecium [2] was determined as 1.5 µM (≈ 2.15 µg/mL). Moreover, the result in the data set with Salmonella enterica [3] was inactive. For the same compound, the outcome in the data set on Staphylococcus aureus [4], in the data set on Clostridioides difficile, in the data set on Listeria monocytogenes, in the data set on Staphylococcus aureus [5], in the data set on Enterococcus faecium [6] and in the data set on Escherichia coli was Active. Further, the result in the data set on Pseudomonas aeruginosa, in the data set with Salmonella enterica [7], with Staphylococcus aureus [8], with Staphylococcus aureus [11], in the data set with Staphylococcus aureus [12] and in the data set with Staphylococcus aureus [13] was Active. Further, the result in the data set with Staphylococcus aureus [14] was Active. In addition, the Activity in the data set on Staphylococcus aureus [9] amounted to 3 log10CFU/ml; in the data set on Staphylococcus aureus [10], 5 log10CFU/ml.
